Consider eleven compounds from ChEMBL document CHEMBL5576142, “Exploring 2-Sulfonylpyrimidine Warheads as Acrylamide Surrogates for Targeted Covalent Inhibition: A BTK Story” (J Med Chem, 2024).

Data set [1] concerns the target T1, Tyrosine-protein kinase BTK (Homo sapiens, UniProt Q06187). Conditions: OCILY7, dose 500.0 nM, time 1.0 hrs.
Data set [2] deals with T1, Tyrosine-protein kinase BTK.
The subject of data set [3] is Epidermal growth factor receptor (Homo sapiens), P00533 [T790M]. The experiment in a line: Inhibition of EGFR T790M mutant (unknown origin) expressed in expressed in Escherichia coli BL21 at 1 uM incubated for 1 hr by Eurofins-KinomeScan assay relative to control.
The subject of data set [4] is Epidermal growth factor receptor (Homo sapiens), P00533 [L861Q]. The experiment in a line: Inhibition of EGFR L861Q mutant (unknown origin) expressed in expressed in Escherichia coli BL21 at 1 uM incubated for 1 hr by Eurofins-KinomeScan assay relative to control.
Data set [5] deals with T1, Tyrosine-protein kinase BTK. Conditions: OCILY7, dose 500.0 nM, time 1.0 hrs. The source holds these as a separate data set.
Data set [6] relates to Epidermal growth factor receptor (Homo sapiens), P00533 [G719S]. The experiment in a line: Inhibition of EGFR G719S mutant (unknown origin) expressed in expressed in Escherichia coli BL21 at 1 uM incubated for 1 hr by Eurofins-KinomeScan assay relative to control.
The target of data set [7] is T1, Tyrosine-protein kinase BTK. Conditions: OCILY7, dose 500.0 nM, time 1.0 hrs. This is another data set of the same source.
For data set [8] the target is unchanged. Conditions: OCILY7, dose 500.0 nM, time 1.0 hrs. This is another data set of the same source.
The subject of data set [9] is Epidermal growth factor receptor (Homo sapiens), P00533 [G719C]. Briefly: Inhibition of EGFR G719C mutant (unknown origin) expressed in expressed in Escherichia coli BL21 at 1 uM incubated for 1 hr by Eurofins-KinomeScan assay relative to control.
Data set [10] has as its target T1, Tyrosine-protein kinase BTK. Conditions: OCILY7, dose 500.0 nM, time 1.0 hrs. This is another data set of the same source.
For data set [11] the target is unchanged. Briefly: Inhibition of BTK in anti-IgM induced human OCILY7 cells assessed as increase in calcium flux at 250 nM incubated for […] followed by anti-IgM and Pluronic F127 stimulation measured after […] by Fluo-3 AM based flow cytometry. It is filed as cell-based. The conditions noted are these: time 5.0 hrs.
Data set [12] relates to TMD8. Briefly: Induction of apoptosis in human TMD8 cells assessed as early apoptotic cells at 1000 nM incubated for 72 hrs by Annexin-V/PI staining based flow cytometry (reference value: 4.8 %). The data set is classed as functional.
The test system of data set [13] is TMD8. Briefly: Induction of apoptosis in human TMD8 cells assessed as necrotic cells at 100 nM incubated for 72 hrs by Annexin-V/PI staining based flow cytometry (reference value: 3 %). The data set is classed as functional.
Data set [14] relates to TMD8. The experiment in a line: Induction of pyroptosis in human TMD8 cells assessed as upregulation of TLR8 gene expression at 1 uM incubated for 8 hrs by RNA-sequencing analysis. The data set is classed as functional, cell-based. The procedure, abridged:
(§1)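 TMD8 cells (RPMI-1640, 10% FBS, glutamine) exposed to compound at 1 μM or DMSO for 8 h. Total RNA extracted and analysed by RNA-seq. Differential expression called against DMSO at FDR < 0.01 with |log2FC| > 0.5.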

For data set [15], the system named is TMD8. Briefly: Induction of pyroptosis in human TMD8 cells assessed as upregulation of TLR4 gene expression at 1 uM incubated for 8 hrs by RNA-sequencing analysis. It is filed as functional, cell-based. In outline: as §1
Data set [16] has as its system TMD8. The experiment in a line: Induction of necroptosis in human TMD8 cells assessed as upregulation of TNFSF10 gene expression at 1 uM incubated for 8 hrs by RNA-sequencing analysis. The data set is classed as functional, cell-based. The procedure, abridged:
as §1

Data set [17] relates to TMD8. Briefly: Induction of apoptosis in human TMD8 cells assessed as necrotic cells at 10 nM incubated for 72 hrs by Annexin-V/PI staining based flow cytometry (reference value: 3 %). The data set is classed as functional.
In data set [18] the test system is TMD8. Briefly: Induction of apoptosis in human TMD8 cells assessed as viable cells at 1000 nM incubated for 72 hrs by Annexin-V/PI staining based flow cytometry (reference value: 66 %). The data set is classed as functional. The conditions noted are these: read-out: Activity.
The test system of data set [19] is TMD8. The experiment in a line: Induction of necroptosis in human TMD8 cells assessed as upregulation of TRPM7 gene expression at 1 uM incubated for 8 hrs by RNA-sequencing analysis. The data set is classed as functional, cell-based. The procedure, abridged:
as §1

Data set [20] relates to TMD8. The experiment in a line: Induction of apoptosis in human TMD8 cells assessed as late apoptotic cells at 10 nM incubated for 72 hrs by Annexin-V/PI staining based flow cytometry (reference value: 25.4 %). The data set is classed as functional.
In data set [21] the test system is TMD8. The experiment in a line: Induction of apoptosis in human TMD8 cells assessed as late apoptotic cells at 100 nM incubated for 72 hrs by Annexin-V/PI staining based flow cytometry (reference value: 25.4 %). It is filed as functional.
For data set [22], the system named is TMD8. The experiment in a line: Induction of apoptosis in human TMD8 cells assessed as necrotic cells at 1000 nM incubated for 72 hrs by Annexin-V/PI staining based flow cytometry (reference value: 3 %). It is filed as functional.
For data set [23], the system named is TMD8. Briefly: Induction of apoptosis in human TMD8 cells assessed as early apoptotic cells at 10 nM incubated for 72 hrs by Annexin-V/PI staining based flow cytometry (reference value: 4.8 %). The data set is classed as functional.
In data set [24] the test system is TMD8. The experiment in a line: Induction of necroptosis in human TMD8 cells assessed as upregulation of TLR4 gene expression at 1 uM incubated for 8 hrs by RNA-sequencing analysis. It is filed as functional, cell-based. The procedure, abridged: as §1
In data set [25] the test system is TMD8. Briefly: Induction of pyroptosis in human TMD8 cells assessed as upregulation of NLRP7 gene expression at 1 uM incubated for 8 hrs by RNA-sequencing analysis. The data set is classed as functional, cell-based. The procedure, abridged:
as §1

For data set [26], the system named is TMD8. Briefly: Downregulation of CYP1A1 gene expression in human TMD8 cells at 1 uM incubated for 8 hrs by RNA-sequencing analysis. It is filed as functional, cell-based. In outline:
as §1

The target of data set [27] is T1, Tyrosine-protein kinase BTK. Briefly: Inhibition of NanoLuc fused BTK (unknown origin) transiently transfected in HEK293 cells incubated for 1 hr by NanoBRET assay. It is filed as cell-based.
Data set [28] concerns TMD8. Briefly: Induction of necroptosis in human TMD8 cells assessed as upregulation of RIPK1 gene expression at 1 uM incubated for 8 hrs by RNA-sequencing analysis. The data set is classed as functional, cell-based. In outline: as §1
Data set [29] can be described thus: GSH reactivity in PBS buffer at pH 7.4 assessed as pseudo-first order rate constant incubated upto 6 hrs at 20 degreeC by LC-MS analysis. It is filed as physicochemical. The conditions noted are these: pH 7.4, 6 h. The procedure, abridged: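 Compound at 100 μM with 1 mM GSH (10 equiv) in PBS pH 7.4, containing 100 μM 4-hydroxybenzoic acid as internal standard and 5% v/v DMSO, held at 20 °C. LC-MS traces taken every 10 min. Normalized integrals plotted against time to give a pseudo-first-order rate constant. Run in triplicate.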

Data set [30] concerns the target T1, Tyrosine-protein kinase BTK. Briefly: Covalent inhibition of full-length BTK (unknown origin) expressed in Escherichia coli BL21 (DE3) at 100 nM incubated for 1 hr in presence of ATP by ADP-Glo kinase assay relative to control.
Data set [31] is described as follows: Stability in human plasma assessed as parent compound remaining incubated for 3 hrs by UPLC-MS analysis. The data set is classed as ADME, cell-free. The conditions noted are these: read-out: Stability.
In data set [32] the test system is TMD8. The experiment in a line: Downregulation of NR4A1 gene expression in human TMD8 cells at 1 uM incubated for 8 hrs by RNA-sequencing analysis. It is filed as functional, cell-based. In outline: (§2)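 TMD8 cells (RPMI-1640, 10% FBS, penicillin/streptomycin, 2 mM glutamine) exposed to compound or DMSO vehicle for 8 h; total RNA extracted for RNA-seq. Differential expression versus DMSO scored at FDR < 0.01 with log2 fold change beyond ±0.5.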

For data set [33], the system named is TMD8. Briefly: Downregulation of EGR2 gene expression in human TMD8 cells at 1 uM incubated for 8 hrs by RNA-sequencing analysis. It is filed as functional, cell-based. In outline:
as §2

Data set [34] relates to TMD8. The experiment in a line: Downregulation of CD83 gene expression in human TMD8 cells at 1 uM incubated for 8 hrs by RNA-sequencing analysis. The data set is classed as functional, cell-based. The procedure, abridged: as §2
Data set [35] deals with TMD8. Briefly: Downregulation of LTA gene expression in human TMD8 cells at 1 uM incubated for 8 hrs by RNA-sequencing analysis. The data set is classed as functional, cell-based. The procedure, abridged: as §2
Data set [36] concerns TMD8. Briefly: Downregulation of IL-10 gene expression in human TMD8 cells at 1 uM incubated for 8 hrs by RNA-sequencing analysis. It is filed as functional, cell-based. In outline:
as §2

The test system of data set [37] is TMD8. The experiment in a line: Downregulation of NFKBID gene expression in human TMD8 cells at 1 uM incubated for 8 hrs by RNA-sequencing analysis. It is filed as functional, cell-based. In outline: as §2

pIC50: −log10 of the molar value. Activity calls are given as the source filed them. The calls are words filed in the database; no cut-off is given here. Where only a bound is given, the exact number is not on record here.

Epidermal growth factor receptor (Homo sapiens), P00533 [L861Q], sequence (P00533 whole entry L861Q): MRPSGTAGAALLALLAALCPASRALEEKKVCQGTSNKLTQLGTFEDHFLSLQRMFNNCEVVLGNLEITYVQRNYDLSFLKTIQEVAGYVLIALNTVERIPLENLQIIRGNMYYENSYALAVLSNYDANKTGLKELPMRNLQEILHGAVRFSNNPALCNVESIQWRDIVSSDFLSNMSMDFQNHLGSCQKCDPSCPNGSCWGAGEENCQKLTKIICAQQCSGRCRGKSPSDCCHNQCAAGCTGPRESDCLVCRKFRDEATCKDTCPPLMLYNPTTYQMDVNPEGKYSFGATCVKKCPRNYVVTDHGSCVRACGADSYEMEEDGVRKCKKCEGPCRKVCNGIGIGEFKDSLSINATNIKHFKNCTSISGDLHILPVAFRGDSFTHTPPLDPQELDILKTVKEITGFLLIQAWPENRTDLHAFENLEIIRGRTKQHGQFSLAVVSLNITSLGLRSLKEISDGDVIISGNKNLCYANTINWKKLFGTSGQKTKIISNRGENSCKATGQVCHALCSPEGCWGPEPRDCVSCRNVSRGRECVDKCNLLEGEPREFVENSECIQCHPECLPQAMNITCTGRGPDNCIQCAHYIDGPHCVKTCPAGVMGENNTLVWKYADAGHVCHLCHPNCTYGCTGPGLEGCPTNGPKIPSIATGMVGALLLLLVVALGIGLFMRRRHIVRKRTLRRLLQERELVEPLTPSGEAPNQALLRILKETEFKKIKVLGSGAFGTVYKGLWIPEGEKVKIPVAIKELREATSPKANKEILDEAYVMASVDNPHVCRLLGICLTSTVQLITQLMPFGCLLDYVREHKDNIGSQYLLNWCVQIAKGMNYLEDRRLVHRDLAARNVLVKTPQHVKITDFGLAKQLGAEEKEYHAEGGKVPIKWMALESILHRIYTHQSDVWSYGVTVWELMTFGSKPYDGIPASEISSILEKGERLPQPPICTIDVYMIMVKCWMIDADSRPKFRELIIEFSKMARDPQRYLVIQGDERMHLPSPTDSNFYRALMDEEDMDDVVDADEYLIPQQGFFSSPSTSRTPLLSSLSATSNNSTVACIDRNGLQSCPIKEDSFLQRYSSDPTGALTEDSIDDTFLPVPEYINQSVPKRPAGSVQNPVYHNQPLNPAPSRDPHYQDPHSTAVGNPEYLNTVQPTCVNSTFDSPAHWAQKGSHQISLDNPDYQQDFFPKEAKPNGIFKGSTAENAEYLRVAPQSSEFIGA
Epidermal growth factor receptor (Homo sapiens), P00533 [G719C], sequence (P00533 whole entry G719C): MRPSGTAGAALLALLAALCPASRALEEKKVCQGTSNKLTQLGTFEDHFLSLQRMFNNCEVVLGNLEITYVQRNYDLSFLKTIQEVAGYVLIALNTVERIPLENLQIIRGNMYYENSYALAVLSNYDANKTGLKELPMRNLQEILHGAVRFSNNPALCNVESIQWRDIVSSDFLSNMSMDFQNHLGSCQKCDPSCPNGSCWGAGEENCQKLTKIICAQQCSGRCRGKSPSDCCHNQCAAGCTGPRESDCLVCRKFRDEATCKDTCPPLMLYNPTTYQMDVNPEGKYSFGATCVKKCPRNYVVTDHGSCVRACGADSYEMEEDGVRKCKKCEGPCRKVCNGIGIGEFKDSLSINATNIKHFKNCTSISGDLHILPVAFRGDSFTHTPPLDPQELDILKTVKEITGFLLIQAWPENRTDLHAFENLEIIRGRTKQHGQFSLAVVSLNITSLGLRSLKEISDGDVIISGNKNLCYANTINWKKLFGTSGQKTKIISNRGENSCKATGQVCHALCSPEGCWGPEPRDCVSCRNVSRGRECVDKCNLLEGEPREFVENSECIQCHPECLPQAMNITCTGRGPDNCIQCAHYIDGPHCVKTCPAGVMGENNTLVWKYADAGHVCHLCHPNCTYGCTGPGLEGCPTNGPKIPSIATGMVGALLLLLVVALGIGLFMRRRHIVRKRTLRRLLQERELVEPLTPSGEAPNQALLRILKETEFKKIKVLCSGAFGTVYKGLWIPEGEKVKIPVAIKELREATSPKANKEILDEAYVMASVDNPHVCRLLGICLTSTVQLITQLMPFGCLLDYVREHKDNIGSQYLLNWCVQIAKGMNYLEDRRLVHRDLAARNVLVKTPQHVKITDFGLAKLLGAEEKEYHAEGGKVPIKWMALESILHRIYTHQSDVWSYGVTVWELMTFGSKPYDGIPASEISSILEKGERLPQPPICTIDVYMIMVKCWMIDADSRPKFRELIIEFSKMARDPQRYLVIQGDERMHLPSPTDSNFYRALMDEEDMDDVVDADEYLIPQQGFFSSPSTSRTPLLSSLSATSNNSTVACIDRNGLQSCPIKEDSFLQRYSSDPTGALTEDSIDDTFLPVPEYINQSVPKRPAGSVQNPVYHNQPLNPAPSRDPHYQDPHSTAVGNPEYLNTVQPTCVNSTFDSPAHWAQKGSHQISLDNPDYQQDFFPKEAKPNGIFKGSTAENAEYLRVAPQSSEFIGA
Epidermal growth factor receptor (Homo sapiens), P00533 [G719S], sequence (P00533 whole entry G719S): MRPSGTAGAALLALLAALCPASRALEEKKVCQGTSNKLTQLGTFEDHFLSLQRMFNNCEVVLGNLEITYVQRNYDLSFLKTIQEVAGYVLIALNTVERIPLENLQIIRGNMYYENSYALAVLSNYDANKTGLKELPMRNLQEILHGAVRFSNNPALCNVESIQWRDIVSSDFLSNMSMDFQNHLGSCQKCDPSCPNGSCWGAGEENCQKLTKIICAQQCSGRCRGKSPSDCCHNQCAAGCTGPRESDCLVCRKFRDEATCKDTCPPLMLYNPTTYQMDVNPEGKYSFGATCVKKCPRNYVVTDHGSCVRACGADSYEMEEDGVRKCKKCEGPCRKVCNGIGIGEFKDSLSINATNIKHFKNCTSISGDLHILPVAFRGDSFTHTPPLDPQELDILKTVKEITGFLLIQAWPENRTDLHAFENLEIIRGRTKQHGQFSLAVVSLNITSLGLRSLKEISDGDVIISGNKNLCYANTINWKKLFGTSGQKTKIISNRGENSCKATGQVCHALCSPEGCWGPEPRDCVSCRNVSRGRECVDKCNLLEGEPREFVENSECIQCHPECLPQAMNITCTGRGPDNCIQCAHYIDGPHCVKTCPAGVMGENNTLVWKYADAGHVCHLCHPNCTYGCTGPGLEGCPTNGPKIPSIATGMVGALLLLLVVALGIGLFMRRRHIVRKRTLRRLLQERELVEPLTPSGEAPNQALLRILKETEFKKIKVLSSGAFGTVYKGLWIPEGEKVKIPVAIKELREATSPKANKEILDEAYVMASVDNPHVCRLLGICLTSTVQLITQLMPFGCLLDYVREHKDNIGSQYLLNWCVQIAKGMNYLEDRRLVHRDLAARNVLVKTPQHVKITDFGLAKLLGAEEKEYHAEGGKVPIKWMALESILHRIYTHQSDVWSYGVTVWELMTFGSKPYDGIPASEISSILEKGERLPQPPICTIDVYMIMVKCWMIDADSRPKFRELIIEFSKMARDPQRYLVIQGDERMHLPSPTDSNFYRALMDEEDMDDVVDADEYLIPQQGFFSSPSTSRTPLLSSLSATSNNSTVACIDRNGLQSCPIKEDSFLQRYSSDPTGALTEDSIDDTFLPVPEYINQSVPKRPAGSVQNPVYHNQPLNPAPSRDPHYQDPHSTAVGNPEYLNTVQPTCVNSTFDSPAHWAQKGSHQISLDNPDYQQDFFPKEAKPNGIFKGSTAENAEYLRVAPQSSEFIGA
T1 sequence (Q06187 whole entry): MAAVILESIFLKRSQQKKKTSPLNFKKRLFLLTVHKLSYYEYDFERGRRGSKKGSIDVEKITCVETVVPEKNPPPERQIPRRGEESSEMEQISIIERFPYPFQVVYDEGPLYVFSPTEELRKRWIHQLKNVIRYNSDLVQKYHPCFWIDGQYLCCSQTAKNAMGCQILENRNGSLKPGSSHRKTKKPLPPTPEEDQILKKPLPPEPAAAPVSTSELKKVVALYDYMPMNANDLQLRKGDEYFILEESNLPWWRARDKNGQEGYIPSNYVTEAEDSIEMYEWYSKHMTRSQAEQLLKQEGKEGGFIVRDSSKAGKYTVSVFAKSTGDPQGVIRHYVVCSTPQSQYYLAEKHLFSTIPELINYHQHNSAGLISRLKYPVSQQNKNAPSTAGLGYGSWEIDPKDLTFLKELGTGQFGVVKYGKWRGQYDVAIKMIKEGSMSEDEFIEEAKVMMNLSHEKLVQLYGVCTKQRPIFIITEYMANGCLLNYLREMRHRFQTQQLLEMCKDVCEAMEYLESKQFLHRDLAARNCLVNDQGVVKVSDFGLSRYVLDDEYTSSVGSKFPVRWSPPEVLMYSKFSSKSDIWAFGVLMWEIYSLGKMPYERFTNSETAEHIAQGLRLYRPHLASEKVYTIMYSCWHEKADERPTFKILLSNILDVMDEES

For the compound `Cc1cnc(S(C)(=O)=O)nc1N1CCC[C@H](n2nc(-c3ccc(Oc4ccccc4)cc3)c3c(N)ncnc32)C1`, the inhibition result in [1], in [7], in [8] and in data set [10] was “inactive” in each case. For the same compound, in [2], the Kinact was 0.007 s⁻¹. Moreover, the inhibition result in data set [3], in data set [4], in [5], in data set [6], in data set [9] and in [11] was “Active” throughout.
For the compound `CNC(=O)c1cnc(S(C)(=O)=O)nc1N1CCC[C@H](n2nc(-c3ccc(Oc4ccccc4)cc3)c3c(N)ncnc32)C1`, the inhibition entry in data set [1], in [7], in [8] and in [10] was “inactive” in each case. Besides, the inhibition entry in data set [3], in [4], in data set [5], in [6], in data set [9] and in [11] was “Active” each time. Moreover, the Activity in data set [12] came to 14.5%; in data set [13], 4.6%; in data set [17], 3.9%; in data set [20], 26.6%; in [21], 53%; in data set [22] it was 4.5%. Further, the Activity in [23] was found to be 3.4%. Moreover, the result in data set [14], in [15], in [16], in [19], in data set [24] and in data set [25] was Active. Besides, the outcome in data set [26] and in [28] was Active. Also, the viability at 1 µM in data set [18] was determined as 14.7%. Also, in [27], the negative logarithm of the IC50 (pIC50) is 9.22. In data set [29], the K is 47 10^-5/s.
On to `CS(=O)(=O)c1ncc(Cl)c(C(=O)N2CCC[C@H](n3nc(-c4ccc(Oc5ccccc5)cc4)c4c(N)ncnc43)C2)n1`, for which, in data set [30], the inhibition is 80%.
With `CCOC(=O)c1cnc(S(C)(=O)=O)nc1N1CCC[C@H](n2nc(-c3ccc(Oc4ccccc4)cc3)c3c(N)ncnc32)C1`, the inhibition result in data set [1], in [7] and in data set [10] was “inactive” throughout. Further, the inhibition entry in data set [3], in data set [4], in data set [5], in [6] and in data set [9] was “Active” each time. In data set [31], the remaining at 3 h is 22%. In addition, the inhibition in data set [30] is over 95%.
Consider `Nc1ncnc2c1c(-c1ccc(Oc3ccccc3)cc1)nn2[C@H]1CCCN(C(=O)c2cnc(S(=O)(=O)c3ccccc3)nc2)C1`, for which the inhibition in data set [30] came out at 40%.
For the compound `C=CC(=O)N1CCC[C@@H](n2nc(-c3ccc(Oc4ccccc4)cc3)c3c(N)ncnc32)C1`, the outcome in [32], in data set [33], in data set [34], in [35], in data set [36] and in data set [37] was Active.
As to `CCCCS(=O)(=O)c1ncc(C(=O)N2CCC[C@H](n3nc(-c4ccc(Oc5ccccc5)cc4)c4c(N)ncnc43)C2)cn1`, the inhibition in [30] is 40%.
`COC(=O)c1cnc(S(C)(=O)=O)nc1N1CCC[C@H](n2nc(-c3ccc(Oc4ccccc4)cc3)c3c(N)ncnc32)C1`: the inhibition entry in data set [1], in data set [7] and in data set [10] was “inactive” each time. The inhibition result in data set [3], in data set [4], in [5], in data set [6] and in data set [9] was “Active” throughout.
As for `CCCCS(=O)(=O)c1nccc(C(=O)N2CCC[C@H](n3nc(-c4ccc(Oc5ccccc5)cc4)c4c(N)ncnc43)C2)n1`, in [30], the inhibition was found to be 40%.
Still for that read-out and setting: in the case of `CS(=O)(=O)c1ncc(C(=O)N2CCC[C@H](n3nc(-c4ccc(Oc5ccccc5)cc4)c4c(N)ncnc43)C2)cn1` it was 80%; in that of `CS(=O)(=O)c1nccc(C(=O)N2CCC[C@H](n3nc(-c4ccc(Oc5ccccc5)cc4)c4c(N)ncnc43)C2)n1`, 80%.
